Data published in ChEMBL document CHEMBL1137788, “Potential neuroprotective drugs in cerebral ischemia: new saturated and polyunsaturated lipids coupled to hydrophilic moieties: synthesis and biological activity” (J Med Chem, 2009).
The source made the active and inactive calls. The rule behind the calls is not given here.

Experiments:
HT-22 [1] = assay: Neuroprotective effect against iodoacetic acid-induced ischemia in mouse HT22 cells assessed as cell survival at 1 to 10 uM treated simultaneously with iodoacetic acid for 2 hrs followed by incubation in fresh medium containing drug alone for 20 hrs measured after 4 hrs by MTT assay; assay type: functional
Outline: (§1)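 HT22 cells were seeded at 5 × 10³ per well and moved next day to DMEM with 7.5% dialyzed FCS. They were exposed to 20 μM iodoacetic acid plus graded compound doses for 2 h, then given fresh IAA-free medium containing compound for 20 h. MTT was added for 4 h at 37 °C and absorbance read at 570 nm.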

HT-22 [2] = assay: Neuroprotective effect against glutamate-induced neuronal cell death in mouse HT22 cells assessed as cell survival at 1 to 10 uM treated simultaneously with glutamate after 24 hrs by MTT assay; assay type: functional
Outline: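 Mouse HT22 hippocampal cells grown in DMEM/10% FCS, seeded 5 × 10³ cells/well. Next day medium changed to DMEM with 7.5% dialyzed FCS and cells given analogue doses together with 5 mM glutamate for 24 h. Medium then replaced with 2.5 μg/mL MTT for 4 h at 37 °C and solubilized in 50% DMF/20% SDS (pH 4.7). A570 read next day. Maximal % survival at best dose reported.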

HT-22 [3] = assay: Neuroprotective effect against iodoacetic acid-induced ischemia in mouse HT22 cells treated simultaneously with iodoacetic acid for 2 hrs followed by incubation in fresh medium containing drug alone for 20 hrs measured after 4 hrs by MTT assay; assay type: functional, cell-based; outline: as §1
[4] = Cytotoxicity against mouse HT22 cells at 10 uM after 24 hrs by MTT assay; assay type: cell-based; conditions: ht-22, 24 h
Outline: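 HT22 cells grown in DMEM with 10% FCS were seeded at 5 × 10³ cells per well. The medium was switched to DMEM with 7.5% dialyzed FCS and cells were exposed to 10 μM compound alone. Viability was read after 24 h by MTT (2.5 μg/mL, 4 h at 37 °C, solubilized in DMF/SDS pH 4.7) at 570 nm.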

HT-22 [5] = assay: Activation of ERK phosphorylation in mouse HT22 cells at 10 uM treated simultaneously with iodoacetic acid for 2 hrs followed by 2 hrs of recovery in presence of drug alone by immunoblot analysis; assay type: cell-based
Outline: (§2)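 HT22 cells, plated at the same density as for the death assays, were given 10 μM compound with or without 20 μM IAA for 2 h, then allowed 2 h of recovery with compound present. Cells were washed in PBS and lysed in SDS sample buffer with Na3VO4 and PMSF. Lysates were run on 10% gels and immunoblotted for phospho and total ERK, JNK, p38, c-Jun and MAPKAPK2.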

[6] = target: T1, MAP kinase p38 (Mus musculus) (UniProt P47811+O08911+Q9WUI1+Q9Z1B7); assay: Inhibition of p38 MAPK activation in mouse HT22 cells at 10 uM treated simultaneously with iodoacetic acid for 2 hrs followed by 2 hrs of recovery in presence of drug alone by immunoblot analysis; assay type: cell-based; conditions: HT-22; outline: as §2
HT-22 [7] = assay: Inhibition of JNK activation in mouse HT22 cells at 10 uM treated simultaneously with iodoacetic acid for 2 hrs followed by 2 hrs of recovery in presence of drug alone by immunoblot analysis; assay type: cell-based; outline: as §2
[8] = target: T1, MAP kinase p38 (Mus musculus); assay: Inhibition of p38 MAPK activation in mouse HT22 cells assessed as MAPKAPK2 phosphorylation at 10 uM treated simultaneously with iodoacetic acid for 2 hrs followed by 2 hrs of recovery in presence of drug alone by immunoblot analysis; assay type: cell-based; conditions: HT-22; outline: as §2
HT-22 [9] = assay: Inhibition of JNK activation in mouse HT22 cells assessed as c-jun phosphorylation at 10 uM treated simultaneously with iodoacetic acid for 2 hrs followed by 2 hrs of recovery in presence of drug alone by immunoblot analysis; assay type: cell-based; outline: as §2
Brain = assay: Neuroprotective effect against glutamate-induced injury in rat brain slices at 10 uM treated 1 hr prior to and during glutamate challenge by 2, 3, 5-triphenyl tetrazolium chloride staining method; assay type: functional, tissue-based
Outline: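 Rat cortical slices were cultured with compound for 1 h before and during injury with 1 mM glutamate. Slice viability was assessed by TTC staining, n=6, mean ± SD.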

SMILES	%max (HT-22 [1]) [%]	%max (HT-22 [2]) [%]	EC50 (HT-22 [3]) [µM]	Activity [4] [%]	Activity (HT-22 [5])	Activity [6]	Activity (HT-22 [7])	Activity [8]	Activity (HT-22 [9])	Activity (Brain)
CCOC(=O)C(CO)NC(=O)C=C(C)/C=C/C=C(C)/C=C/C1=C(C)CCCC1(C)C (stereo not drawn)	45	14	11.6	15	inactive	–	–	–	–	–
CCCCCCCCCCCCCCCCCC(=O)NCCCCCC(=O)OCC(O)C1OC(=O)C(O)=C1O (stereo not drawn)	92	65	1.8	40	inactive	–	–	–	–	–
CCCCC/C=C\C/C=C\CCCCCCCC(=O)NCCCCCC(=O)OCC(O)C1OC(=O)C(O)=C1O (stereo not drawn)	55	32	6.4	19	inactive	–	–	–	–	–
CC1=CC(=O)CC(C)(C)C1(O)/C=C/C(C)=C/C(=O)NC(CO)C(=O)O (stereo not drawn)	70	14	2.7	40	inactive	–	–	–	–	–
O=c1c(O)c(-c2ccc(O)c(O)c2)oc2cc(O)ccc12 [FISETIN]	95	–	2.8	15	inactive	–	–	–	–	–
CCOC(=O)C(CO)NC(=O)[C@@]1(C)CCC[C@@]2(C)C1CC=C1C=C(C(C)C)CC[C@H]12 (stereo partly drawn)	85	55	1.05	25	inactive	Active	Active	Active	Active	–
CCCCCCCCCCCCCCCCCC(=O)NC(CO)P(=O)(O)O (stereo not drawn)	74	20	2.1	50	inactive	–	–	–	–	–
CCCCCCCCCCCCCCCCCC(=O)NC(CO)C(=O)OCC (stereo not drawn)	56	16	9.8	53	inactive	–	–	–	–	–
CCCCCCCCCCCCCCCCCC(=O)NC(CO)C(=O)O (stereo not drawn)	65	16	3.2	28	inactive	–	–	–	–	Active
CCOC(=O)C(CO)NC(=O)/C=C(C)/C=C/C1(O)C(C)=CC(=O)CC1(C)C (stereo not drawn)	39	21	13.6	1	inactive	–	–	–	–	–
CCCCCCCCCCCCCCCCCC(=O)NC(CO)P(=O)(OC)OC (stereo not drawn)	64	17	4.1	11	inactive	–	–	–	–	–
CC1=C(/C=C/C(C)=C/C=C/C(C)=C/C(=O)NC(CO)C(=O)O)C(C)(C)CCC1 (stereo not drawn)	63	16	4.1	20	inactive	–	–	–	–	–
CC(C)C1=CC2=CCC3[C@](C)(CCC[C@]3(C)C(=O)NC(CO)C(=O)O)[C@@H]2CC1 (stereo partly drawn)	27	10	–	26	inactive	–	–	–	–	–
CCCCC/C=C/C/C=C/CCCCCCCC(=O)NCCCCCC(=O)OCC(O)C1OC(=O)C(OCc2ccccc2)=C1OCc1ccccc1 (stereo not drawn)	59	13	8.2	7	inactive	–	–	–	–	–
CCCCCCCCCCCCCCCCCC(=O)NCCCCCC(=O)OCC(O)C1OC(=O)C(OCc2ccccc2)=C1OCc1ccccc1 (stereo not drawn)	68	19	2.5	48	inactive	–	–	–	–	–
CCCCC/C=C/C/C=C/CCCCCCCC(=O)NC(C(=O)OCC)c1nnn[nH]1 (stereo not drawn)	41	8	11.3	4	inactive	–	–	–	–	–
